Experimental data reported in ChEMBL document CHEMBL5046317, “Diminishing GSH-Adduct Formation of Tricyclic Diazepine-based Mutant IDH1 Inhibitors” (ACS Med Chem Lett, 2022).
Values after ≈ are worked out from the molar mass of the structure shown.

Assays:
MOG-G-UVW = experiment: Antiproliferative activity against human MOG-G-UVW cells assessed as inhibition of cell proliferation incubated for 72 hrs by cell titer-Glo assay; format: functional, cell-based
[1] = Metabolic stability in human liver microsomes assessed as intrinsic clearance; format: ADME, Microsome; settings: read-out: CLH
[2] = biological target: Isocitrate dehydrogenase [NADP] cytoplasmic (Homo sapiens, UniProt O75874, R132H); experiment: Inhibition of IDH1 R132H mutant (unknown origin) assessed as reduction in NADPH consumption using alpha-KG as substrate incubated for 60 mins by Kinase-GLO reagent based assay
P-gp (ABCB1) = P-gp (ABCB1) (Homo sapiens, UniProt P08183); experiment: Substrate activity at P-gp (unknown origin) transfected in LLC-PK1 cells expressing human MDR1 gene assessed as efflux ratio of permeability across basolateral to apical membrane at 0.1 uM; format: ADME, cell-based
[3] = tested on: P-gp (Mdr1) (Rattus norvegicus); experiment: Substrate activity at rat P-gp transfected in […]-MDR1 expressing Mdr1 gene assessed as efflux ratio of permeability across basolateral to apical membrane at 0.1 uM
[4] = biological target: Isocitrate dehydrogenase [NADP] cytoplasmic (Homo sapiens, UniProt O75874); experiment: Inhibition of IDH1 (unknown origin)
[5] = biological target: T1, Nuclear receptor subfamily 1 group I member 2 (Homo sapiens, UniProt O75469); experiment: Inhibition of PXR (unknown origin)
T1 sequence (O75469 whole entry): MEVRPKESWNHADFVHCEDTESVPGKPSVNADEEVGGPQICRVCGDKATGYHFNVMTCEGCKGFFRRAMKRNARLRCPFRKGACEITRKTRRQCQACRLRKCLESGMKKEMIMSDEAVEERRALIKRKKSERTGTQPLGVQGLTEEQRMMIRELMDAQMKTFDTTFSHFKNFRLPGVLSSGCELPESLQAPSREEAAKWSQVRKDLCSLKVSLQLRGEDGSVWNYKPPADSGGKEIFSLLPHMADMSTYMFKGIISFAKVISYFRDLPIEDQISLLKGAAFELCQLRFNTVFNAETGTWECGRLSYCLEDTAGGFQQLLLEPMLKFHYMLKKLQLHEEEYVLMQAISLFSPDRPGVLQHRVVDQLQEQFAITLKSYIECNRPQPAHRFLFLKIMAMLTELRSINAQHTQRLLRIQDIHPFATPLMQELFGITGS

Cytochrome P450 3A4 = Cytochrome P450 3A4 (Homo sapiens, UniProt P08684); experiment: Inhibition of CYP3A4 (unknown origin); format: ADME
[6] = Drug metabolism in dog liver microsomes assessed as glutathione-adduct formation measured after 60 mins in presence of NADPH; format: ADME, Canis lupus familiaris, Microsome; settings: 1 h
[7] = Distribution coefficient, logD of compound at pH 7.4 by HPLC analysis; format: physicochemical; settings: octanol/water
[8] = Half life in rat at 0.5 mg/kg, iv measured up to 24 hrs by LC-MS/MS analysis; format: ADME, organism-based; settings: in vivo
Summary of the method: (§1)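 Single-dose PK in rat and dog. Rat received 0.5 mg/kg IV and 1 mg/kg PO; dog received 2 mg/kg IV and 10 mg/kg PO. Parameters derived: terminal t1/2, Vd, clearance and oral bioavailability F.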

[9] = Half life in dog at 2 mg/kg, iv measured up to 24 hrs by LC-MS/MS analysis; format: ADME, organism-based, Canis lupus familiaris; settings: in vivo; summary of the method: as §1
[10] = Volume of distribution in rat at 0.5 mg/kg, iv measured up to 24 hrs by LC-MS/MS analysis; format: ADME, organism-based; settings: in vivo; summary of the method: as §1
[11] = Volume of distribution in dog at 2 mg/kg, iv measured up to 24 hrs by LC-MS/MS analysis; format: ADME, organism-based, Canis lupus familiaris; settings: in vivo; summary of the method: as §1
[12] = Clearance in rat at 0.5 mg/kg, iv measured up to 24 hrs by LC-MS/MS analysis; format: ADME, organism-based; settings: in vivo; summary of the method: as §1
[13] = Clearance in dog at 2 mg/kg, iv measured up to 24 hrs by LC-MS/MS analysis; format: ADME, organism-based, Canis lupus familiaris; settings: in vivo; summary of the method: as §1
[14] = Oral bioavailability in rat 1 mg/kg measured up to 24 hrs by LC-MS/MS analysis; format: ADME, organism-based; settings: in vivo; summary of the method: as §1
[15] = Oral bioavailability in dog 10 mg/kg measured up to 24 hrs by LC-MS/MS analysis; format: ADME, organism-based, Canis lupus familiaris; settings: in vivo; summary of the method: as §1
[16] = Solubility of the compound at pH 2; format: physicochemical; settings: buffer
[17] = Solubility of the compound at pH 6.5; format: physicochemical; settings: buffer
[18] = Solubility of the compound at pH 7; format: physicochemical; settings: buffer
[19] = Permeability of the compound in pig LLC-PK1 cells expressing MDR1; format: ADME, cell-based, Sus scrofa; settings: read-out: permeability
[20] = biological target: T2, Isocitrate dehydrogenase [NADP], mitochondrial (Homo sapiens, UniProt P48735); experiment: Inhibition of IDH2 (unknown origin)
T2 sequence (P48735 whole entry): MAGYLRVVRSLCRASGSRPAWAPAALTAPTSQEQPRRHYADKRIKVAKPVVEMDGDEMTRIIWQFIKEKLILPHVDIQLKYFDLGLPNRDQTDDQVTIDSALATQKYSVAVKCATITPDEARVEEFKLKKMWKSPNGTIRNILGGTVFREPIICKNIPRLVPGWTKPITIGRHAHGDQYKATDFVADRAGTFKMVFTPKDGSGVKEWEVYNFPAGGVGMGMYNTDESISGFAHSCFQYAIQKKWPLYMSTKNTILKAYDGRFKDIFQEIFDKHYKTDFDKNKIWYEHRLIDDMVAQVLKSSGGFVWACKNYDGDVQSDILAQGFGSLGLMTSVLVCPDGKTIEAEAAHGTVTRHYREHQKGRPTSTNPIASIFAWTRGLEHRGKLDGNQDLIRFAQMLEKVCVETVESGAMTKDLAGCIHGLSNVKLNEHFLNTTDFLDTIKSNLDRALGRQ

Isocitrate dehydrogenase [NADP] cytoplasmic (Homo sapiens, UniProt O75874, R132H), sequence (O75874 2-414 R132H limits assumed): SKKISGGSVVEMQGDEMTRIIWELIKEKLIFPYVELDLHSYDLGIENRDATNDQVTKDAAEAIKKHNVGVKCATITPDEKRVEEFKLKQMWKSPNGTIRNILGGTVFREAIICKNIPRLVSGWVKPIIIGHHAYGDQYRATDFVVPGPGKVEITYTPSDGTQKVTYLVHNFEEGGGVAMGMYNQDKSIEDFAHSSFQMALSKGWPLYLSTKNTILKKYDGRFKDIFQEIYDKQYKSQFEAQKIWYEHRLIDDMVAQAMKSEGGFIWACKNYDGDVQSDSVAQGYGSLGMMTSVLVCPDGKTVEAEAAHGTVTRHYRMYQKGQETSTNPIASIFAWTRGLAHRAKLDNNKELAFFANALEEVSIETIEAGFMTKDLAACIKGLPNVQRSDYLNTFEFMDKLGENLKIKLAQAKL
P-gp (ABCB1), sequence (P08183 whole entry): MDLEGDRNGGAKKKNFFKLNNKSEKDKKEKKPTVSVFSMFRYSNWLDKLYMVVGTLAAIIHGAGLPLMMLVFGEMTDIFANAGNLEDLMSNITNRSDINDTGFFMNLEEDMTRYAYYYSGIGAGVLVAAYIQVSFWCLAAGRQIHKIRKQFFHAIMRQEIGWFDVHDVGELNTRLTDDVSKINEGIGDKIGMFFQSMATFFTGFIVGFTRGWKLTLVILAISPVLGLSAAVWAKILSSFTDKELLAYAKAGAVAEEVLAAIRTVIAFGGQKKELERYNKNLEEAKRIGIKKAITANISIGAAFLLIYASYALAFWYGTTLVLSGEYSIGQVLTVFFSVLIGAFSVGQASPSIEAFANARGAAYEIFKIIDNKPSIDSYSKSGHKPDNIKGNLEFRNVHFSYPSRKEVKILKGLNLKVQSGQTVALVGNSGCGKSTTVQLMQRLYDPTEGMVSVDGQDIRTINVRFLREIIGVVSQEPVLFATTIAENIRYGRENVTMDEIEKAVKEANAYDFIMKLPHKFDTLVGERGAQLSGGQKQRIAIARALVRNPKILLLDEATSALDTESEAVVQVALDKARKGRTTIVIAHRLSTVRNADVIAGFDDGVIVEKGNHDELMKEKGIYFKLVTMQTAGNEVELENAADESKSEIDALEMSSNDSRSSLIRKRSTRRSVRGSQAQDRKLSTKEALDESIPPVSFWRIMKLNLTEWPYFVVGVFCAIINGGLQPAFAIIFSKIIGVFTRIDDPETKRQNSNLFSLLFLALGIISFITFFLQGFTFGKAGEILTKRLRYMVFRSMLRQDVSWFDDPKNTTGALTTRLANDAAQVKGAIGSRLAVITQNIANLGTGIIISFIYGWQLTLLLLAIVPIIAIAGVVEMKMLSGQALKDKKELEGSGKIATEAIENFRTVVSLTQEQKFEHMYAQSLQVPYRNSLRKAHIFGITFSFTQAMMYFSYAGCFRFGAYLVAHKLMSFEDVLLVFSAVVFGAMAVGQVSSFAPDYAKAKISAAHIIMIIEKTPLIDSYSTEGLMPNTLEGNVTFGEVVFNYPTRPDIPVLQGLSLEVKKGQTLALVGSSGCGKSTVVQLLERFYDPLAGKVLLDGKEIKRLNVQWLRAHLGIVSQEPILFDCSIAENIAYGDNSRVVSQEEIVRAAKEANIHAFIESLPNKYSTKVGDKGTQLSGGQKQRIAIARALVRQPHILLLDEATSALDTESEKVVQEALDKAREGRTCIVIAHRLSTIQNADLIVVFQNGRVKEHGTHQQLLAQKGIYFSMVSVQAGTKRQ
Cytochrome P450 3A4, sequence (P08684 whole entry): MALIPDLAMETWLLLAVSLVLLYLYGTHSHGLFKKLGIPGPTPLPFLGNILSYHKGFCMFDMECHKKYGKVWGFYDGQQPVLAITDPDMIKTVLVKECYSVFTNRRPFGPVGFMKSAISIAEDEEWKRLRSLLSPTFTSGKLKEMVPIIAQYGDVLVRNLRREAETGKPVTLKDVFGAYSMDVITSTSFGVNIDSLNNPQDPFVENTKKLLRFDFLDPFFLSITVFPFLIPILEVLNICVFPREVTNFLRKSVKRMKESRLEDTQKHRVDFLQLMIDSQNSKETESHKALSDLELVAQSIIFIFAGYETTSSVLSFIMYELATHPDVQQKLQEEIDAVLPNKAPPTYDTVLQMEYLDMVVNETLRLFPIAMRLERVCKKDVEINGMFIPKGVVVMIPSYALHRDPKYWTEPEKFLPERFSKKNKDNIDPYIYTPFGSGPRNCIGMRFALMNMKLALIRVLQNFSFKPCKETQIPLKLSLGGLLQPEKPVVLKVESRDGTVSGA
Isocitrate dehydrogenase [NADP] cytoplasmic (Homo sapiens, UniProt O75874), sequence (O75874 whole entry): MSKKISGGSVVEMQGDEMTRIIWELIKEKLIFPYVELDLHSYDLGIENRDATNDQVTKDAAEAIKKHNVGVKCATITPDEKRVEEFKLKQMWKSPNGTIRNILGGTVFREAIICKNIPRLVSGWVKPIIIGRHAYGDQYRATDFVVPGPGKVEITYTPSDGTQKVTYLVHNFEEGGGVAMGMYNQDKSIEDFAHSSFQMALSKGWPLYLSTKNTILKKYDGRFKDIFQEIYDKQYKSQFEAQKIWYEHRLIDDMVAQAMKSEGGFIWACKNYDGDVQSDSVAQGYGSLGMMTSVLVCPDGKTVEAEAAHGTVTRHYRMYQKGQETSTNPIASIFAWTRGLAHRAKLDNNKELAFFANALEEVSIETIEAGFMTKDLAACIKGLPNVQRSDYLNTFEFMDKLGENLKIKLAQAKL

Structure (SMILES)	CLint scaled [1] [mL/min/kg]	IC50 [2] [nM]	efflux ratio at 0.1 µM (P-gp (ABCB1))	IC50 (MOG-G-UVW) [nM]	other results
CC(C)O[C@H]1CC[C@H](C(=O)N2Cc3nccnc3Nc3ccc(C4CCOCC4)cc32)CC1	92	22.4	1.4	146	
COC1C[C@H]2CC[C@@H](C1)N2c1ccc2c(c1)N(C(=O)C1CCN(CC(F)(F)F)CC1)Cc1cccnc1N2 (some centres not stated)		15.6		61	
O=C(C1CCc2ccccc2CC1)N1Cc2cccnc2Nc2ccc(N3CCOCC3)cc21	1500	> 50000	1.7	43	IC50 [4]: > 5000 nM; IC50 [5]: 3200 nM; IC50 (Cytochrome P450 3A4): > 5000 nM
CC(C)O[C@H]1CC[C@H](C(=O)N2Cc3cccnc3Nc3ccc(C4COCCO4)cc32)OC1 (some centres not stated)	34		1.1	88.5	Activity [6]: 7%
CC(C)O[C@H]1CC[C@H](C(=O)N2Cc3cccnc3Nc3cc(F)c(C4COCCO4)cc32)OC1 (some centres not stated)	58	32.5	1.2	53.6	logD [7]: 2.67; half-life [8]: 1.1 h; half-life [9]: 6 h; Vd [10]: 3.7 L/kg; Vd [11]: 5.1 L/kg; clearance [12]: 69 mL/min/kg; clearance [13]: 26 mL/min/kg; bioavailability [14]: 100%; bioavailability [15]: 77%; solubility [16]: 143 µM (≈ 67.4 µg/mL); solubility [17]: 154 µM (≈ 72.6 µg/mL); solubility [18]: 123 µM (≈ 58 µg/mL); Papp [19]: 38.7 ×10⁻⁶ cm/s; Activity [6]: 1%
CC(C)O[C@H]1CC[C@H](C(=O)N2Cc3cc(F)cnc3Nc3ccc(C4COCCO4)cc32)OC1 (some centres not stated)	50	24.4	0.9	56.9	Activity [6]: 12%
CC(C)O[C@H]1CC[C@H](C(=O)N2Cc3cccnc3Nc3ccc(N4CC5(CCCOC5)C4)cc32)CC1				119	
O=C(C1CCN(CC(F)(F)F)CC1)N1Cc2cc(F)cnc2Nc2ccc(N3C[C@@H]4C[C@H]3CO4)cc21	33	8.7	2.2	42.4	
CC(C)O[C@H]1CC[C@H](C(=O)N2Cc3cc(F)cnc3Nc3ccc(N4C[C@H]5CC[C@@H]4CO5)cc32)OC1	22	11	1.4	8.1	
CC(C)O[C@H]1CC[C@H](C(=O)N2Cc3cc(F)cnc3Nc3ccc(-c4cnn(C)c4)cc32)OC1	51	4.9	1.2	18.3	

Further lines, with some results ahead:

CLint scaled [1] [mL/min/kg]	IC50 [2] [nM]	efflux ratio at 0.1 µM (P-gp (ABCB1))	Structure (SMILES)	IC50 (MOG-G-UVW) [nM]	other results
34			CC(C)O[C@H]1CC[C@H](C(=O)N2Cc3cccnc3Nc3ccc(N4C[C@@H]5C[C@H]4CO5)cc32)CC1	60.6	
	11	3.6	CC(C)O[C@H]1CC[C@H](C(=O)N2Cc3cccnc3Nc3ccc(N4CC5CCC4CO5)cc32)CC1 (some centres not stated)	17.2	
	28.7		CC(C)O[C@H]1CC[C@H](C(=O)N2Cc3cc(Cl)cnc3Nc3ccc(N4CC5CCC4CO5)cc32)CC1 (some centres not stated)	95.9	efflux ratio at 0.1 µM [3]: 4.6
	34.9		CC(C)O[C@H]1CC[C@H](C(=O)N2Cc3cccnc3Nc3ccc(N4CCOCC4)cc32)CC1	64.4	
177	197	8.1	CC(C)O[C@H]1CC[C@H](C(=O)N2Cc3cncnc3Nc3ccc(N4C[C@@H]5C[C@H]4CO5)cc32)CC1	810	
143	25.3	3.4	CC(C)O[C@H]1CC[C@H](C(=O)N2c3cc(N4C[C@@H]5C[C@H]4CO5)ccc3Nc3ncccc3C2C)CC1 (some centres not stated)	88.6	
	1390		CC(C)O[C@H]1CC[C@H](C(=O)N2Cc3cccnc3Nc3cnn(CC4CCOCC4)c32)CC1	5020	
	11200		CC(C)O[C@H]1CC[C@H](C(=O)N2Cc3cc(S(C)(=O)=O)cnc3Nc3ccc(N4CC5CCC4CO5)cc32)CC1 (some centres not stated)	> 10000	
124		2.5	CC(C)O[C@H]1CC[C@H](C(=O)N2Cc3cccnc3Nc3cc(F)c(N4CC5CCC4CO5)cc32)CC1 (some centres not stated)	36.2	
	21.2	2.9	CC(C)O[C@H]1CC[C@H](C(=O)N2Cc3cc(F)cnc3Nc3ccc(N4CC5CCC4CO5)cc32)CC1 (some centres not stated)	18.2	
64	116	6.6	CC(C)O[C@H]1CC[C@H](C(=O)N2Cc3cccnc3Nc3cnc(N4C[C@@H]5C[C@H]4CO5)cc32)CC1	261	
	113	2.2	Cc1cnc2c(c1)CN(C(=O)[C@H]1CC[C@H](OC(C)C)CC1)c1cc(N3CC4CCC3CO4)ccc1N2 (some centres not stated)	456	
21	21.6		CC(C)O[C@H]1CC[C@H](C(=O)N2Cc3cccnc3Nc3ccc(N4C[C@H]5CC[C@@H]4CO5)cc32)OC1	17.8	IC50 [4]: > 50000 nM; IC50 [20]: > 50000 nM; IC50 [5]: 18000 nM; IC50 (Cytochrome P450 3A4): 1000 nM
210		3.1	CC(C)O[C@H]1CC[C@H](C(=O)N2Cc3cccnc3Nc3ccc(N4CC5CCC4CO5)c(F)c32)CC1 (some centres not stated)	205	
20	181	3.7	CC(C)O[C@H]1CC[C@H](C(=O)N2Cc3cccnc3Nc3cnc(C4COCCO4)cc32)CC1 (some centres not stated)	581	
